Data: ChEMBL document CHEMBL4373647, “Design, synthesis, and antimicrobial evaluation of 1,4-dihydroindeno[1,2-c]pyrazole tethered carbohydrazide hybrids: exploring their in silico ADMET, ergosterol inhibition and ROS inducing potential” (Medchemcomm, 2019)
≈ marks a conversion by molar mass, not a printed value.

Experiments:
[1] = test system: Staphylococcus aureus; test: Ratio of MBC to MIC against Staphylococcus aureus MTCC 96; type: functional
[2] = test system: Micrococcus luteus; test: Ratio of MBC to MIC against Micrococcus luteus MTCC 2470; type: functional
[3] = test system: Staphylococcus aureus; test: Antibacterial activity against Staphylococcus aureus MTCC 96 assessed as inhibition of bacterial growth incubated for 24 hrs by agar well diffusion method; type: functional; settings: MTCC 96, 24 h
How it was run: (§1)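 Strains from MTCC; inoculum at 0.5 McFarland spread on Mueller-Hinton agar; 6 mm wells loaded with compound over 125–0.97 µg/mL; ciprofloxacin positive control (same range), DMSO negative control. Plates held 24 h at 37 °C; MIC taken as lowest concentration giving a clear inhibition zone. Triplicate runs, mean MIC reported.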

[4] = test system: Staphylococcus aureus; test: Antibacterial activity against Staphylococcus aureus MLS-16 MTCC 2940 assessed as inhibition of bacterial growth incubated for 24 hrs by agar well diffusion method; type: functional; settings: MLS-16 MTCC 2940, 24 h; how it was run: as §1
[5] = test system: Bacillus subtilis; test: Antibacterial activity against Bacillus subtilis MTCC 121 assessed as inhibition of bacterial growth incubated for 24 hrs by agar well diffusion method; type: functional; settings: MTCC 121, 24 h; how it was run: as §1
[6] = test system: Escherichia coli; test: Antibacterial activity against Escherichia coli MTCC 739 assessed as inhibition of bacterial growth incubated for 24 hrs by agar well diffusion method; type: functional; settings: MTCC 739, 24 h; how it was run: as §1
[7] = test system: Pseudomonas aeruginosa; test: Antibacterial activity against Pseudomonas aeruginosa MTCC 2453 assessed as inhibition of bacterial growth incubated for 24 hrs by agar well diffusion method; type: functional; settings: MTCC 2453, 24 h; how it was run: as §1
[8] = test system: Candida albicans; test: Antifungal activity against Candida albicans MTCC 3017 assessed as inhibition of fungal growth incubated for 24 hrs by agar well diffusion method; type: functional; settings: MTCC 3017, 24 h
How it was run: (§2)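 Candida strains from MTCC, pre-cultured and spread on Mueller Hinton agar. Wells received compound dissolved in 10% DMSO, 125–0.97 µg/mL; miconazole standard over the same range, DMSO negative control. After 24 h at 37 °C, MIC was read as the lowest concentration giving an inhibition zone. Duplicate experiments, means given.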

[9] = test system: Candida albicans; test: Antifungal activity against Candida albicans MTCC 1637 assessed as inhibition of fungal growth incubated for 24 hrs by agar well diffusion method; type: functional; settings: MTCC 1637, 24 h; how it was run: as §2
[10] = test system: Candida albicans; test: Antifungal activity against Candida albicans MTCC 4748 assessed as inhibition of fungal growth incubated for 24 hrs by agar well diffusion method; type: functional; settings: MTCC 4748, 24 h; how it was run: as §2
[11] = test system: Candida albicans; test: Antifungal activity against Candida albicans MTCC 7315 assessed as inhibition of fungal growth incubated for 24 hrs by agar well diffusion method; type: functional; settings: MTCC 7315, 24 h; how it was run: as §2
[12] = test system: Candida parapsilosis; test: Antifungal activity against Candida parapsilosis MTCC 1744 assessed as inhibition of fungal growth incubated for 24 hrs by agar well diffusion method; type: functional; settings: Lodderomyces parapsilosis, MTCC 1744, 24 h; how it was run: as §2
[13] = test system: Nakaseomyces glabratus; test: Antifungal activity against Candida glabrata MTCC 3019 assessed as inhibition of fungal growth incubated for 24 hrs by agar well diffusion method; type: functional; settings: MTCC 3019, 24 h; how it was run: as §2
[14] = test system: Pichia sporocuriosa; test: Antifungal activity against Issatchenkia hanoiensis MTCC 4755 assessed as inhibition of fungal growth incubated for 24 hrs by agar well diffusion method; type: functional; settings: MTCC 4755, 24 h; how it was run: as §2
[15] = test system: Micrococcus luteus; test: Bactericidal activity against Micrococcus luteus MTCC 2470 assessed as bacterial killing incubated for 24 hrs; type: functional; settings: MTCC 2470, 24 h
How it was run: (§3)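 Broth tube assay: compound at 0–125 µg/mL in Mueller Hinton broth, overnight culture added to 0.5 McFarland (1.5 × 10^8 cfu/mL), held 24 h at 37 °C. 10 µL from each tube plated on Mueller Hinton agar. MBC is the lowest concentration that kills the strain. Duplicates, means reported.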

[16] = test system: Staphylococcus aureus; test: Bactericidal activity against Staphylococcus aureus MTCC 96 assessed as bacterial killing incubated for 24 hrs; type: functional; settings: MTCC 96, 24 h; how it was run: as §3
[17] = test system: Escherichia coli; test: Bactericidal activity against Escherichia coli MTCC 739 assessed as bacterial killing incubated for 24 hrs; type: functional; settings: MTCC 739, 24 h; how it was run: as §3
[18] = test system: Pseudomonas aeruginosa; test: Bactericidal activity against Pseudomonas aeruginosa MTCC 2453 assessed as bacterial killing incubated for 24 hrs; type: functional; settings: MTCC 2453, 24 h; how it was run: as §3
[19] = test system: MRC5; test: Cytotoxicity against human MRC5 cells incubated for 48 hrs by MTT assay; type: cell-based; settings: MRC5, 48 h
How it was run: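 Normal human lung MRC5 cells grown 24 h in 96-well plates, then exposed to a range of compound concentrations for 48 h. MTT (250 µg/mL) added for 2 h, medium replaced by DMSO, absorbance read at 570 nm. Miconazole positive control, DMSO negative control. Triplicates, mean ± S.D.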

[20] = test system: Pichia kudriavzevii; test: Fungicidal activity against Candida krusei MTCC 3020 assessed as fungal killing incubated for 24 hrs; type: functional; settings: MTCC 3020, 24 h
How it was run: (§4)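 Compound at 125–0.97 µg/mL in Mueller Hinton broth in microcentrifuge tubes, each Candida strain added, held 24 h at 37 °C. 10 µL of the treated suspension plated on Mueller Hinton agar and incubated a further 24 h at 37 °C. MFC is the lowest concentration that kills the strain. Duplicates, means reported.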

[21] = test system: Candida albicans; test: Fungicidal activity against Candida albicans MTCC 227 assessed as fungal killing incubated for 24 hrs; type: functional; settings: MTCC 227, 24 h; how it was run: as §4
[22] = test system: Candida albicans; test: Fungicidal activity against Candida albicans MTCC 4748 assessed as fungal killing incubated for 24 hrs; type: functional; settings: MTCC 4748, 24 h; how it was run: as §4
[23] = test system: Candida parapsilosis; test: Fungicidal activity against Candida parapsilosis MTCC 1744 assessed as fungal killing incubated for 24 hrs; type: functional; settings: Lodderomyces parapsilosis, MTCC 1744, 24 h; how it was run: as §4
[24] = test system: Nakaseomyces glabratus; test: Fungicidal activity against Candida glabrata MTCC 3019 assessed as fungal killing incubated for 24 hrs; type: functional; settings: MTCC 3019, 24 h; how it was run: as §4
[25] = test system: Pichia sporocuriosa; test: Fungicidal activity against Issatchenkia hanoiensis MTCC 4755 assessed as fungal killing incubated for 24 hrs; type: functional; settings: MTCC 4755, 24 h; how it was run: as §4
[26] = test system: Staphylococcus aureus; test: Ratio of MBC to MIC against Staphylococcus aureus MLS-16 MTCC 2940; type: functional
[27] = test system: Bacillus subtilis; test: Ratio of MBC to MIC against Bacillus subtilis MTCC 121; type: functional
[28] = test system: Candida albicans; test: Ratio of MFC to MIC against Candida albicans MTCC 1637; type: functional
[29] = test system: Candida albicans; test: Ratio of MFC to MIC against Candida albicans MTCC 4748; type: functional
How it was run: (§5)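 MIC by agar well diffusion: Candida lawns on Mueller-Hinton agar, wells loaded with compound in 10% DMSO (125–0.97 µg/mL), 24 h at 37 °C, lowest concentration giving an inhibition zone. MFC: compound in Mueller-Hinton broth (125–0.97 µg/mL) with yeast, 24 h at 37 °C, 10 µL plated on agar, lowest killing concentration after 24 h. Ratio is MFC/MIC.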

[30] = test system: Candida albicans; test: Ratio of MFC to MIC against Candida albicans MTCC 7315; type: functional; how it was run: as §5
[31] = test system: Candida parapsilosis; test: Ratio of MFC to MIC against Candida parapsilosis MTCC 1744; type: functional; how it was run: as §5
[32] = test system: Nakaseomyces glabratus; test: Ratio of MFC to MIC against Candida glabrata MTCC 3019; type: functional; how it was run: as §5
[33] = test system: Pichia kudriavzevii; test: Ratio of MFC to MIC against Candida krusei MTCC 3020; type: functional; how it was run: as §5
[34] = test system: Pichia sporocuriosa; test: Ratio of MFC to MIC against Issatchenkia hanoiensis MTCC 4755; type: functional; how it was run: as §5
[35] = test system: Escherichia coli; test: Ratio of MBC to MIC for Escherichia coli MTCC 739; type: functional
[36] = test system: Pseudomonas aeruginosa; test: Ratio of MBC to MIC for Pseudomonas aeruginosa MTCC 2453; type: functional
[37] = test system: Raoultella planticola; test: Ratio of MBC to MIC for Klebsiella planticola MTCC 530; type: functional

MIC [3]: 3.9 µg/mL (≈ 11.2 µM)
MIC [4]: 7.8 µg/mL (≈ 22.4 µM)
MIC [5]: 3.9 µg/mL (≈ 11.2 µM)
MIC [6]: 7.8 µg/mL (≈ 22.4 µM)
MIC [7]: 7.8 µg/mL (≈ 22.4 µM)
MIC [8]: 7.8 µg/mL (≈ 22.4 µM)
MIC [9]: 15.6 µg/mL (≈ 44.8 µM)
MIC [10]: 3.9 µg/mL (≈ 11.2 µM)
MIC [11]: 7.8 µg/mL (≈ 22.4 µM)
MIC [12]: 15.6 µg/mL (≈ 44.8 µM)
MIC [13]: 3.9 µg/mL (≈ 11.2 µM)
MIC [14]: 15.6 µg/mL (≈ 44.8 µM)
SMILES: COc1cc(/C=N/NC(=O)c2n[nH]c3c2Cc2ccccc2-3)ccc1O
Ratio [1]: 2
Ratio [2]: 2
MBC [15]: 15.6 µg/mL (≈ 44.8 µM)
MBC [16]: 7.8 µg/mL (≈ 22.4 µM)
MBC [17]: 15.6 µg/mL (≈ 44.8 µM)
MBC [18]: 15.6 µg/mL (≈ 44.8 µM)
IC50 [19]: 31.2 µg/mL (≈ 89.6 µM)
MFC [20]: 31.2 µg/mL (≈ 89.6 µM)
MFC [21]: 15.6 µg/mL (≈ 44.8 µM)
MFC [22]: 7.8 µg/mL (≈ 22.4 µM)
MFC [23]: 31.2 µg/mL (≈ 89.6 µM)
MFC [24]: 7.8 µg/mL (≈ 22.4 µM)
MFC [25]: 31.2 µg/mL (≈ 89.6 µM)
Ratio [26]: 2
Ratio [27]: 2
Ratio [28]: 2
Ratio [29]: 2
Ratio [30]: 2
Ratio [31]: 2
Ratio [32]: 2
Ratio [33]: 2
Ratio [34]: 2
Ratio [35]: 2
Ratio [36]: 2
Ratio [37]: 2
